{
  "source": "PubChem BioAssay AID624467",
  "about": "(The Scripps Research Institute Molecular Screening Center, 2012)",
  "note": "Hit rate of the full screen: of about 360,000 compounds, about 3,600 (1%) were called active.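 The calls were made as follows: active = activation above the mean activation of all test compounds in the run plus 3 SD (cut at about 38% in these data); inactive = the rest.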 The list comes from a sample in which actives are over-represented; it also holds similar structures and randomly drawn compounds.",
  "data": [
    {"target": "Trace amine-associated receptor 1 (Homo sapiens) (UniProt Q96RJ0)", "sequence (Q96RJ0 whole entry, looked up)": "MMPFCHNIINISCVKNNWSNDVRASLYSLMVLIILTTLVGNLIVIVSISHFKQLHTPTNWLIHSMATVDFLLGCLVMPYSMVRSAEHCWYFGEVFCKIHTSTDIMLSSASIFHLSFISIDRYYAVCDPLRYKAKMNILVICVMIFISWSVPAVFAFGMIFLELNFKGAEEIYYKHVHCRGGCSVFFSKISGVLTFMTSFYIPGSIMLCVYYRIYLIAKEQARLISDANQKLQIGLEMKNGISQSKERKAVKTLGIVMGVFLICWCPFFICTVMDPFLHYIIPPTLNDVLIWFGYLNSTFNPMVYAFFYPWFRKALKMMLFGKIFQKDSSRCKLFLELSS", "assay": "human TAAR1 agonists, primary screen, Fluo-8 calcium fluorescence, CHO RD-HGA16 cells (AID 624467)", "settings": "CHO RD-HGA16 TAAR1, Fluo-8 calcium fluorescence; at 3 µM; active compounds read high; vehicle wells 0%, saturating PEA agonist 100%", "summary_of_the_method": "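System: CHO-derived RD-HGA16 cells with stable Gα16 and human TAAR1. Times: 17-24 h plating, Fluo-8 75 min 37 °C, 30 min RT. Measured by: calcium-sensitive Fluo-8 signal, excitation 470-495, emission 515-575 nm. Read-out basis: % activation relative to PEA EC100 response. Control set: DMSO and PEA EC100. Repeats: no replicates (n 1).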", "values": [
      {"smiles": "CC(C)C(=O)Nc1ccc2c(c1)oc1ccccc12", "activation": "6.67% (inactive)"},
      {"smiles": "CCOc1ccc(C(=O)Nc2nccs2)cc1[N+](=O)[O-]", "activation": "5.29% (inactive)"},
      {"smiles": "Cc1cc2cc3c(N)[nH]nc3nc2cc1C", "activation": "2.1% (inactive)"},
      {"smiles": "CCOc1cc(C(=O)N2CCc3cc(OC)c(OC)cc3C2)ccc1OC(F)F", "activation": "3.06% (inactive)"},
      {"smiles": "COc1cc(OC)cc(C(=O)N[C@H](C(=O)OCC(=O)NC(C)c2ccccc2)C(C)C)c1", "note": "(some centres not stated)", "activation": "78.4% (active)"},
      {"smiles": "Cc1ccc2cc(C)c(N3CCN(c4ccc(F)cc4)CC3)nc2c1", "activation": "1.28% (inactive)"},
      {"smiles": "COc1ccc(NC(=O)N(C)C[C@@H]2OCCCC[C@@H](C)Oc3ccc(NC(=O)NC4CCCCC4)cc3C(=O)N([C@H](C)CO)C[C@@H]2C)cc1", "activation": "0.43% (inactive)"},
      {"smiles": "O=C(COC(=O)c1cc(-c2cccs2)nn1-c1ccccc1)Nc1cc([N+](=O)[O-])ccc1Cl", "activation": "7.58% (inactive)"},
      {"smiles": "Cc1cccc(NC(=O)C(C)N2C(=O)C3C4CC(C(Br)C4Br)C3C2=O)c1", "note": "(configuration not stated)", "activation": "49.9% (active)"},
      {"smiles": "CN(C)C(=O)N1CCN(C(=O)[C@@H](Cc2ccccc2)NC(=O)[C@H]2O[C@@H](n3ccc(N)nc3=O)[C@H](O)[C@@H]2O)CC1", "activation": "1.21% (inactive)"},
      {"smiles": "CC(C)Nc1nnc(SCC(=O)c2c[nH]c3ccccc23)s1", "activation": "1.89% (inactive)"},
      {"smiles": "CCN(CC)CCCC(C)n1c2nc(=O)[nH]c(=O)c-2nc2cc(Cl)ccc21", "note": "(configuration not stated)", "activation": "244% (active)"},
      {"smiles": "CN(C)C(CNC(=O)c1cccc(S(=O)(=O)Nc2ccc(Br)cc2)c1)c1ccco1", "note": "(configuration not stated)", "activation": "16.7% (inactive)"},
      {"smiles": "CCn1cc(CN2CCC(C(=O)Nc3cccc(-c4cccc(Cl)c4)c3)CC2)cn1", "activation": "16.6% (inactive)"},
      {"smiles": "Cc1ccc(NC(=O)CCN2CCc3ccccc3C2)cc1", "activation": "88.5% (active)"},
      {"smiles": "Cc1ccc(CNC(=O)Cn2cnc(S(=O)(=O)N3CCCCC3)c2)o1", "activation": "1.59% (inactive)"},
      {"smiles": "CCC1=Nc2cc(C(=O)NCCCN3CCOCC3)ccc2Sc2ccc(Br)cc21", "activation": "9.87% (inactive)"},
      {"smiles": "COC(=O)[C@H](CC(C)C)NS(=O)(=O)c1c(F)cccc1F", "activation": "1.29% (inactive)"},
      {"smiles": "CC(=O)N1Cc2cc(C(=O)NCc3cccc(F)c3)nc(-c3cccc(C4=CCCC4)c3)c2[C@H]1CCO", "activation": "1.95% (inactive)"},
      {"smiles": "COc1ccc(CC(N)c2csc(NC(=O)Nc3ccc(C(C)C)cc3)n2)cc1", "note": "(configuration not stated)", "activation": "47.2% (active)"},
      {"smiles": "O=S(=O)(Nc1cc(S(=O)(=O)N2CCOCC2)ccc1N1CCCC1)c1cccs1", "activation": "-2.22% (inactive)"},
      {"smiles": "CC(NC(=O)C(=O)NN=C1CCC(C(C)(C)C)CC1)c1ccccc1", "note": "(configuration not stated)", "activation": "-1.32% (inactive)"},
      {"smiles": "CN1C(=O)C(Br)(Br)CC1c1cccnc1", "note": "(configuration not stated)", "activation": "0.34% (inactive)"},
      {"smiles": "O=C(Cn1cncn1)N/N=C/c1c2ccccc2cc2ccccc12", "activation": "6.44% (inactive)"},
      {"smiles": "NS(=O)(=O)c1ccc(CNC(=S)NC(=O)c2ccco2)cc1", "activation": "1.56% (inactive)"},
      {"smiles": "COCCCNC(=O)C[C@H]1C[C@@]2(C(=O)OC)C(=C[C@H](C(C)(C)C)O[C@@H]2C)N(Cc2ccc3c(c2)OCO3)C1=O", "activation": "0.46% (inactive)"},
      {"smiles": "O=C(NCc1ccc(F)cc1)C1CCC(CNc2c(N3CCOCC3)c(=O)c2=O)CC1", "note": "(configuration not stated)", "activation": "0.31% (inactive)"},
      {"smiles": "COc1ccccc1C(c1nnnn1C(C)(C)C)N1CCN(Cc2ccccc2)CC1", "note": "(configuration not stated)", "activation": "7.42% (inactive)"},
      {"smiles": "O=C(Nc1ccc2ccccc2c1)/C(=C\\c1ccc2c(c1)OCO2)NC(=O)c1ccco1", "activation": "-0.26% (inactive)"},
      {"smiles": "COC(=O)c1ccccc1NC(=O)CN(Cc1ccc(Cl)cc1)S(C)(=O)=O", "activation": "8.09% (inactive)"},
      {"smiles": "O=C(c1cc(-c2cccc(O)c2)on1)N1CCc2ccccc2C1", "activation": "31.8% (inactive)"},
      {"smiles": "O=C(N[C@H](C(=O)N1CCC[C@H]1C(=O)NCCc1ccccc1Cl)c1ccccc1)c1ccccc1", "activation": "57.5% (active)"},
      {"smiles": "COc1cccc(NC(=O)Nc2nnc(N3CCCCC3C)s2)c1", "note": "(configuration not stated)", "activation": "0.7% (inactive)"},
      {"smiles": "NC(CSC(c1ccccc1)(c1ccccc1)c1ccc(-c2ccccc2)cc1)C(=O)O", "note": "(configuration not stated)", "activation": "3.19% (inactive)"},
      {"smiles": "O=C(Cc1ccc(Cl)cc1)NC(=S)Nc1ccccc1O", "activation": "138% (active)"},
      {"smiles": "COc1cc(OC)c(-n2cc(-c3ccc(Cl)cc3)[nH]c2=O)cc1Cl", "activation": "135% (active)"},
      {"smiles": "O=C(O)/C=C/c1ccc(S(=O)(=O)N2CCCCCC2)cc1", "activation": "4.85% (inactive)"},
      {"smiles": "Cc1cc2nc3c(=O)n(Cc4ccccc4)c(=O)[nH]c3nc2cc1N", "activation": "53.8% (active)"},
      {"smiles": "Cc1ccc(C2(C)NC(=O)N(CC(=O)N3CC(=O)Nc4ccccc43)C2=O)cc1", "note": "(configuration not stated)", "activation": "1.06% (inactive)"},
      {"smiles": "COC(=O)C1=C(C)N(Cc2cccc(C(F)(F)F)c2)C(=NCc2ccccc2)NC1c1ccc(Cl)cc1", "note": "(configuration not stated)", "activation": "19.1% (inactive)"},
      {"smiles": "O=C(NC1CCCC1)c1cc(-c2ccccc2)on1", "activation": "2.47% (inactive)"},
      {"smiles": "C=CC[C@]12C[C@@]3(O[C@H](c4ccc(C(F)(F)F)cc4)N=C3C[C@H](c3ccc(OC)cc3)[C@H]1C)N(C1CCN(Cc3ccccc3)CC1)C2=O", "activation": "0.44% (inactive)"},
      {"smiles": "COC(=O)[C@]12C[C@H](CC(=O)NCc3ccc(OC)c(OC)c3)C(=O)N(Cc3ccccc3)C1=C[C@H](C(C)C)O[C@@H]2C1CC1", "activation": "-0.82% (inactive)"},
      {"smiles": "Cc1ccccc1CN1C(=O)c2ccccc2Sc2ccc(C(=O)NCCCN3CCOCC3)cc21", "activation": "40.1% (active)"},
      {"smiles": "O=C(O)C1C2C=CC(O2)C1C(=O)NCCc1cccc(Cl)c1", "note": "(configuration not stated)", "activation": "76.8% (active)"},
      {"smiles": "NCCCNC(=S)NCCCN(Cc1ccc(Cl)cc1)c1ccc(Br)cn1", "activation": "24.3% (inactive)"},
      {"smiles": "C=CCN=C1NC(c2ccccc2)C(C(=O)OC)=C(C)N1Cc1ccc(C(F)(F)F)cc1", "note": "(configuration not stated)", "activation": "26.7% (inactive)"},
      {"smiles": "CCCc1c(-c2ccccc2F)ncn1Cc1ccccc1OC", "activation": "5.04% (inactive)"},
      {"smiles": "CC(C)N(Cc1nnc(-c2ccccc2Br)o1)C(=O)c1cc(Cl)nc2ccccc12", "activation": "4.53% (inactive)"},
      {"smiles": "CCN(CC)c1ccc2oc(=O)c(C)nc2c1", "activation": "81% (active)"},
      {"smiles": "O=S1(=O)c2ccc(Br)cc2-n2nncc2CN1Cc1cccc(Cl)c1", "activation": "1.66% (inactive)"},
      {"smiles": "COc1ccc(Nc2ncc(F)c(N3CCOCC3)n2)cc1", "activation": "6.99% (inactive)"},
      {"smiles": "CCOC(=O)N1CCN(C(=O)c2ccccc2SCC(=O)NCC2CCCCC2)CC1", "activation": "2.29% (inactive)"},
      {"smiles": "Cc1ccc(NC(=O)Nc2cc(-c3ccccc3)nn2C)cc1Cl", "activation": "11.2% (inactive)"},
      {"smiles": "Cc1sc(NC(=O)C2C3CCC(O3)C2C(=O)O)c(C(=O)OC(C)C)c1-c1ccc(Cl)cc1", "note": "(configuration not stated)", "activation": "38.3% (active)"},
      {"smiles": "COC(=O)C1=C(C)NC(=S)NC1c1ccc(OC)cc1", "note": "(configuration not stated)", "activation": "1.73% (inactive)"},
      {"smiles": "COc1ccc(C(CNC(=O)c2cccc(S(=O)(=O)Nc3ccccc3Cl)c2)N2CCOCC2)cc1", "note": "(configuration not stated)", "activation": "-1.44% (inactive)"}
    ]}
  ]
}
